Reference: ChEMBL document CHEMBL4828712, “Design of gp120 HIV-1 entry inhibitors by scaffold hopping via isosteric replacements” (Eur J Med Chem, 2021)
Active and inactive are the calls of the source. The calls are words filed in the database; no cut-off is given here.

Biological target: Envelope glycoprotein gp160 (Human immunodeficiency virus 1) (UniProt Q6QLK5)
Assay: Inhibition of gp120 in HIV-1 ADA infected in CD4-negative dog Cf2Th-CCR5 cells assessed as antagonism of viral entry by measuring inhibition of viral infection at 20 to 60 uM pretreated for 30 mins before viral infection and incubated for 48 hrs by luciferase assay
Type: cell-based
Conditions: dose 20-60 µM, time 48.5 hrs
In short: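 CD4-negative Cf2Th-CCR5 cells infected with a luciferase-expressing recombinant CD4-dependent HIV-1 ADA pseudovirus under escalating compound concentrations. Read-out is relative infectivity: infection with compound divided by infection without compound. Three independent experiments, each run in triplicate.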

Chain of Envelope glycoprotein gp160 (Human immunodeficiency virus 1) (Q6QLK5 1-814): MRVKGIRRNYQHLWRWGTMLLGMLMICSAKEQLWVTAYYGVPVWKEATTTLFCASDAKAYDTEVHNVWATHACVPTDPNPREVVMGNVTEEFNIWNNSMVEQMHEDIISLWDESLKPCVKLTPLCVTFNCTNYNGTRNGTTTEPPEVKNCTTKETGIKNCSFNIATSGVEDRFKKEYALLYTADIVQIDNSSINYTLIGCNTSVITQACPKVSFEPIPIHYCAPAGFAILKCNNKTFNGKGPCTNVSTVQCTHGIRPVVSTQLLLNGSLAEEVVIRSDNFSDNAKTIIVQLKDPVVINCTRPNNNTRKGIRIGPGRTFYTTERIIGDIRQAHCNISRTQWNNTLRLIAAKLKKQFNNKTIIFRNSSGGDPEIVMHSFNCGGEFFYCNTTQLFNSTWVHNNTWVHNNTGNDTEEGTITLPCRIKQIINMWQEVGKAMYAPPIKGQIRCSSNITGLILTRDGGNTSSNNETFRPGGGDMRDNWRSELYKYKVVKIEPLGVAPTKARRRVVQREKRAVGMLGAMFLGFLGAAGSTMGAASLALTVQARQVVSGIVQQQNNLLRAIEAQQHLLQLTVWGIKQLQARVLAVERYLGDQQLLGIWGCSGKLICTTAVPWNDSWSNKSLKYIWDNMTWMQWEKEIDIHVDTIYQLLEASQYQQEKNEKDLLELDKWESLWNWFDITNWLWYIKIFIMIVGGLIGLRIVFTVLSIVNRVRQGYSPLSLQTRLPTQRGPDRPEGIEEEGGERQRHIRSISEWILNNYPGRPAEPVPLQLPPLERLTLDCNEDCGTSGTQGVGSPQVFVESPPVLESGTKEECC

In the case of `Cc1cc(-c2ccc(C(F)(F)F)cn2)[nH]c1C(=O)NC(CN)c1ncc(CO)s1` (stereo not given), the inhibition is reported as “Active”.
For `NC[C@@H](NC(=O)c1ccc(-c2ccc(Cl)cc2)[nH]1)c1nccs1`, the inhibition was “Active”.

Tested on: not listed separately
Assay: Cytotoxicity against human U87/CD4/CCR5 cells assessed as reduction in cell viability incubated for 3 days by XTT assay
Type: cell-based
Conditions: U87/CD4/CCR5 cells, time 3 day
In short: (§1)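 Viability read by the colorimetric XTT method in the stated cell line, run alongside the antiviral assays on the same cells; CC50 calculated from the viability data; values reported as mean ± standard deviation.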

`NC[C@@H](NC(=O)c1ccc(-c2ccc(Cl)cc2)[nH]1)c1nccs1` and `NC[C@H](NC(=O)c1ccc(-c2ccc(Cl)cc2)[nH]1)c1nccs1` are within 1.5-fold of each other in CC50 at 72 h: 45.5 µM for the first, 59.1 µM for the second.

Same assay, conditions: u87/cd4/ccr5, 72 h, time 3 day

For `O=C(NC1(c2nc(CO)cs2)CCNCC1)c1ccc(-c2ccc(C(F)(F)F)cc2)[nH]1`, the CC50 was 57.7 µM.

Tested on: not listed separately
Assay: Cytotoxicity against CD4-negative dog Cf2Th-CCR5 cells assessed as reduction in cell viability incubated for 3 days by XTT assay
Type: cell-based, Canis lupus familiaris
Conditions: CD4-negative Cf2Th-CCR5 cells, time 3 day
In short: as §1

`NC[C@@H](NC(=O)c1ccc(-c2ccc(Cl)cc2)[nH]1)c1nccs1` gave a CC50 at 72 h of 24.7 µM.

Same assay, conditions: cf2th-ccr5, 72 h, time 3 day

`CC1(C)CC(NC(=O)C(=O)Nc2ccc(Cl)cc2)CC(C)(C)N1` and `Cc1cc(-c2ccc(C(F)(F)F)cn2)[nH]c1C(=O)NC(CN)c1ncc(CO)s1` (stereo not given) cannot be ordered by CC50: > 60 µM for the first, > 47 µM for the second.

Tested on: not listed separately
Assay: Inhibition of glycoprotein in VSV-G pseudotyped MLV virus infected in human U87/CD4/CCR5 cells assessed as inhibition of viral infection pretreated for 30 mins before viral infection and measured after 3 days by luciferase based single cycle infection assay
Type: cell-based
Conditions: Murine leukemia virus
In short: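 Specificity counter-screen in which U87-CD4-CCR5 cells are infected with the luciferase-reporter control pseudovirus MLV-GP/VSV-G/Luc; IC50 is derived from inhibition of infection.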

First: O=C(NC1(c2nc(CO)cs2)CCNCC1)c1ccc(-c2ccc(C(F)(F)F)cc2)[nH]1
Second: NC[C@@H](NC(=O)c1ccc(-c2ccc(Cl)cc2)[nH]1)c1nccs1
The IC50 of the first is 1.9-fold lower: 6.2 µM for the first, 12 µM for the second.

For `NC[C@H](NC(=O)c1ccc(-c2ccc(Cl)cc2)[nH]1)c1nccs1`, the IC50 was 16.2 µM.

Tested on: not listed separately
Assay: Inhibition of gp120 in HIV-1 NL4-3 HXB-2-Luc pseudotyped virus infected in human TZM-bl cells assessed as reduction in viral infection pretreated for 30 mins before viral infection and measured after 3 days by luciferase based single cycle infection assay
Type: cell-based, HIV-1 M:B_HXB2R
Conditions: Human immunodeficiency virus 1, NL4-3, TZM-bl
In short: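 Single-cycle infection of TZM-bl cells with the HIV-1 NL4-3-HXB2-Luc pseudotyped virus bearing Env of lab-adapted HIV-1 HXB-2 (CXCR4-tropic), with luciferase read-out.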

`Cc1nc([C@@H](CN)NC(=O)NC(=O)c2ccc(Cl)cc2)sc1CO` and `Cc1nc([C@H](CN)NC(=O)NC(=O)c2ccc(Cl)cc2)sc1CO` cannot be ordered by IC50: > 54 µM for the first, > 54 µM for the second.

Going from `CC1(C)CC(NC(=O)C(=O)Nc2ccc(Cl)cc2)CC(C)(C)N1` to `Cc1nc([C@@H](CN)NC(=O)C(=O)Nc2ccc(Cl)cc2)sc1CO`, the IC50 rises from 6.9 µM to > 27 µM.

`NCCNC(=O)c1ccc(-c2ccc(Cl)c(F)c2)[nH]1` and `O=C(NC1CCNCC1)c1ccc(-c2ccc(Cl)c(F)c2)[nH]1` are within 1.5-fold of each other in IC50: 3.3 µM for the first, 4.9 µM for the second.

`NC[C@H](NC(=O)c1ccc(NCC2CCCCC2)cc1)c1ncc(CO)s1` and `NC[C@@H](NC(=O)c1ccc(NCC2CCCCC2)cc1)c1ncc(CO)s1` cannot be ordered by IC50: > 15 µM for the first, > 15 µM for the second.

`Cc1nc([C@@H](CN)NC(=O)c2cc3ccccc3[nH]2)sc1CO` and `Cc1nc([C@H](CN)NC(=O)c2cc3ccccc3[nH]2)sc1CO` cannot be ordered by IC50: > 60 µM for the first, > 60 µM for the second.

`NC[C@@H](NC(=O)CNCc1ccc(Cl)cc1)c1ncc(CO)s1` and `NC[C@H](NC(=O)CNCc1ccc(Cl)cc1)c1ncc(CO)s1` cannot be ordered by IC50: > 23.4 µM for the first, > 23.4 µM for the second.

`Cc1nc([C@H](CN)NC(=O)c2cc3cc(Cl)ccc3[nH]2)sc1CO` and `Cc1nc([C@@H](CN)NC(=O)c2cc3cc(Cl)ccc3[nH]2)sc1CO` cannot be ordered by IC50: 50 µM for the first, > 40 µM for the second.

`NC[C@H](NC(=O)Cc1ccc(OCC2CCCCC2)cc1)c1ncc(CO)s1` and `NC[C@@H](NC(=O)Cc1ccc(OCC2CCCCC2)cc1)c1ncc(CO)s1` cannot be ordered by IC50: > 25 µM for the first, > 25 µM for the second.

`NC[C@H](NC(=O)c1ccc(OCC2CCCCC2)cc1)c1ncc(CO)s1` and `NC[C@@H](NC(=O)c1ccc(OCC2CCCCC2)cc1)c1ncc(CO)s1` cannot be ordered by IC50: > 15 µM for the first, > 15 µM for the second.

First: O=C(NC1(c2nc(CO)cs2)CCNCC1)c1ccc(-c2ccc(C(F)(F)F)cc2)[nH]1
Second: O=C(N[C@H](CC1CCNCC1)c1nc(CO)cs1)c1ccc(-c2ccc(C(F)(F)F)cc2)[nH]1
The IC50 of the first is lower: 5 µM for the first, > 12.5 µM for the second. The first is the more potent here.

`NC[C@H](NC(=O)c1ccc(C2CCCCC2)[nH]1)c1ncc(CO)s1` and `NC[C@@H](NC(=O)c1ccc(C2CCCCC2)[nH]1)c1ncc(CO)s1` cannot be ordered by IC50: > 17 µM for the first, > 17 µM for the second.

`NC[C@H](NC(=O)C(=O)NCc1ccc(Cl)c(F)c1)c1ncc(CO)s1` and `NC[C@@H](NC(=O)C(=O)NCc1ccc(Cl)c(F)c1)c1ncc(CO)s1` cannot be ordered by IC50: > 15 µM for the first, > 15 µM for the second.

Compared with `Cc1nc([C@H](CCN)NC(=O)C(=O)Nc2ccc(Cl)cc2)sc1CO`, `Cc1nc([C@@H](CCN)NC(=O)C(=O)Nc2ccc(Cl)cc2)sc1CO` is lower in IC50: ≥ 14.7 µM for the first, 10.6 µM for the second. The second is the more potent here.

Going from `NC[C@@H](NC(=O)c1ccc(-c2ccc(Cl)cc2)[nH]1)c1nccs1` to `NC[C@H](NC(=O)c1ccc(-c2ccc(Cl)cc2)[nH]1)c1nccs1`, the IC50 falls from 2.4 µM to 1 µM (2.4-fold). The second is the more potent here.

`O=C(N[C@@H](CC1CCNCC1)c1nc(CO)cs1)c1ccc(-c2ccc(C(F)(F)F)cc2)[nH]1` and `Cc1nc([C@H](CN)NC(=O)C(=O)Nc2ccc(Cl)cc2)sc1CO` cannot be ordered by IC50: > 12.5 µM for the first, > 27 µM for the second.

Biological target: Human immunodeficiency virus type 1 reverse transcriptase (Human immunodeficiency virus 1, UniProt Q72547)
Assay: Inhibition of recombinant HIV1 reverse transcriptase by colorimetric assay
Conditions: not given

Going from `CC1(C)CC(NC(=O)C(=O)Nc2ccc(Cl)cc2)CC(C)(C)N1` to `NC[C@@H](NC(=O)c1ccc(-c2ccc(Cl)cc2)[nH]1)c1nccs1`, the IC50 falls from > 300 µM to 31 µM. The second is the more potent here.

Going from `O=C(NC1(c2nc(CO)cs2)CCNCC1)c1ccc(-c2ccc(C(F)(F)F)cc2)[nH]1` to `NC[C@H](NC(=O)c1ccc(-c2ccc(Cl)cc2)[nH]1)c1nccs1`, the IC50 rises from 1.7 µM to 18.9 µM (11-fold). The first is the more potent here.

Tested on: TZM
Assay: (§2) Cytotoxicity against human TZM-bl cells assessed as reduction in cell viability incubated for 3 days by XTT assay
Type: cell-based
Conditions: tzm, 72 h, time 3 day

Compared with `NCCNC(=O)c1ccc(-c2ccc(Cl)c(F)c2)[nH]1`, `O=C(NC1(c2nc(CO)cs2)CCNCC1)c1ccc(-c2ccc(C(F)(F)F)cc2)[nH]1` is 1.9-fold higher in CC50: 17.8 µM for the first, 33.7 µM for the second.

Tested on: not listed separately
Assay: as §2
Type: cell-based
Conditions: TZM-bl cells, time 3 day

`Cc1nc([C@@H](CN)NC(=O)NC(=O)c2ccc(Cl)cc2)sc1CO` and `Cc1nc([C@H](CN)NC(=O)NC(=O)c2ccc(Cl)cc2)sc1CO` cannot be ordered by CC50 at 72 h: > 54 µM for the first, > 54 µM for the second.

`CC1(C)CC(NC(=O)C(=O)Nc2ccc(Cl)cc2)CC(C)(C)N1` and `Cc1nc([C@@H](CN)NC(=O)C(=O)Nc2ccc(Cl)cc2)sc1CO` cannot be ordered by CC50 at 72 h: 60 µM for the first, > 54 µM for the second.

`NC[C@H](NC(=O)c1ccc(NCC2CCCCC2)cc1)c1ncc(CO)s1` and `NC[C@@H](NC(=O)c1ccc(NCC2CCCCC2)cc1)c1ncc(CO)s1` are the same in CC50 at 72 h: 56.5 µM for the first, 56.5 µM for the second.

`Cc1nc([C@@H](CN)NC(=O)c2cc3ccccc3[nH]2)sc1CO` and `Cc1nc([C@H](CN)NC(=O)c2cc3ccccc3[nH]2)sc1CO` cannot be ordered by CC50 at 72 h: > 60 µM for the first, > 60 µM for the second.

`NC[C@@H](NC(=O)CNCc1ccc(Cl)cc1)c1ncc(CO)s1` and `NC[C@H](NC(=O)CNCc1ccc(Cl)cc1)c1ncc(CO)s1` cannot be ordered by CC50 at 72 h: > 70 µM for the first, > 70 µM for the second.

Going from `O=C(NC1CCNCC1)c1ccc(-c2ccc(Cl)c(F)c2)[nH]1` to `O=C(N[C@H](CC1CCNCC1)c1nc(CO)cs1)c1ccc(-c2ccc(C(F)(F)F)cc2)[nH]1`, the CC50 at 72 h rises from 9.7 µM to > 40 µM.

Going from `Cc1nc([C@H](CN)NC(=O)c2cc3cc(Cl)ccc3[nH]2)sc1CO` to `Cc1nc([C@@H](CN)NC(=O)c2cc3cc(Cl)ccc3[nH]2)sc1CO`, the CC50 at 72 h falls from > 55 µM to 47 µM.

Going from `NC[C@H](NC(=O)Cc1ccc(OCC2CCCCC2)cc1)c1ncc(CO)s1` to `NC[C@@H](NC(=O)Cc1ccc(OCC2CCCCC2)cc1)c1ncc(CO)s1`, the CC50 at 72 h falls from 47.5 µM to 27.9 µM (1.7-fold).

`NC[C@H](NC(=O)c1ccc(OCC2CCCCC2)cc1)c1ncc(CO)s1` and `NC[C@@H](NC(=O)c1ccc(OCC2CCCCC2)cc1)c1ncc(CO)s1` are within 1.5-fold of each other in CC50 at 72 h: 26.5 µM for the first, 28.2 µM for the second.

`NC[C@H](NC(=O)c1ccc(C2CCCCC2)[nH]1)c1ncc(CO)s1` and `NC[C@@H](NC(=O)c1ccc(C2CCCCC2)[nH]1)c1ncc(CO)s1` cannot be ordered by CC50 at 72 h: > 57 µM for the first, > 57 µM for the second.

`NC[C@H](NC(=O)C(=O)NCc1ccc(Cl)c(F)c1)c1ncc(CO)s1` and `NC[C@@H](NC(=O)C(=O)NCc1ccc(Cl)c(F)c1)c1ncc(CO)s1` cannot be ordered by CC50 at 72 h: > 77.6 µM for the first, > 77.6 µM for the second.

`Cc1nc([C@H](CCN)NC(=O)C(=O)Nc2ccc(Cl)cc2)sc1CO` and `Cc1nc([C@@H](CCN)NC(=O)C(=O)Nc2ccc(Cl)cc2)sc1CO` cannot be ordered by CC50 at 72 h: ≥ 38.3 µM for the first, ≥ 46.6 µM for the second.

`NC[C@@H](NC(=O)c1ccc(-c2ccc(Cl)cc2)[nH]1)c1nccs1` and `NC[C@H](NC(=O)c1ccc(-c2ccc(Cl)cc2)[nH]1)c1nccs1` are within 1.5-fold of each other in CC50 at 72 h: 38.9 µM for the first, 36.5 µM for the second.

`O=C(N[C@@H](CC1CCNCC1)c1nc(CO)cs1)c1ccc(-c2ccc(C(F)(F)F)cc2)[nH]1` and `Cc1nc([C@H](CN)NC(=O)C(=O)Nc2ccc(Cl)cc2)sc1CO` cannot be ordered by CC50 at 72 h: > 40 µM for the first, > 54 µM for the second.
